From PubChem BioAssay
CHRM5 agonist: CHRM5 agonism in calcium assay | P08912 | 360,000 tested, 0.19% active | CHO-K1 hM5 cells, Fluo-8 calcium fluorescence; 0% DMSO wells, 100% maximal acetylcholine response | activation, % at 3 µM;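 active = activation above the run's mean over test compounds plus 3 SD, cut at about 23% in these data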;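 also: signal is peak over basal fluorescence ratio across the kinetic read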
Target sequence (P08912 whole entry, looked up): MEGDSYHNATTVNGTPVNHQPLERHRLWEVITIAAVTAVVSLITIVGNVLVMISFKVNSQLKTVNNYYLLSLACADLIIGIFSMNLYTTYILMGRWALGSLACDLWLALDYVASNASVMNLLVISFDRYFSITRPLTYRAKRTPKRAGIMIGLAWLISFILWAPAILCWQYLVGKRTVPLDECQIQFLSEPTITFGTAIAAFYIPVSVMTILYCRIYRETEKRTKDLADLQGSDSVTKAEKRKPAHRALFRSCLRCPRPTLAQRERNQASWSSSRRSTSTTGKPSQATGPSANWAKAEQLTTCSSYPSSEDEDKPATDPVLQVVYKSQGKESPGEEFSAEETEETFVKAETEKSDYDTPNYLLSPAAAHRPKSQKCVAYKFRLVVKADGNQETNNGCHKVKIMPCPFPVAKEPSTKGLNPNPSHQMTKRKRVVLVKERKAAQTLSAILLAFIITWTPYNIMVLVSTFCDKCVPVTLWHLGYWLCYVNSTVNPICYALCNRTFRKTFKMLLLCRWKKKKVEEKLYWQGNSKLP
CHRM5 PAM: CHRM5 positive allosteric modulation. P08912. CHO-K1 hM5, Fluo-8 calcium, ACh EC20 PAM; 0% = ACh EC20, 100% = ACh EC100. activation, % at 3 µM. 360,000 tested, 0.3% active. AID 624038;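 active = activation above the run cutoff, the mean activation of all test compounds plus 3 SD, cut at about 18% in these data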
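system = human M5 receptor in CHO-K1 cells | compound = one concentration, 3 µM final (nominal) | schedule = Post-acetylcholine fluorescence recording 140 s | signal = Fluo-8 calcium dye fluorescence, kinetic read | benchmarks = low control EC20 acetylcholine (0%), high control EC100 acetylcholine (100%) | repeats = singlicate, one well per test compound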
M4 PAM: potentiates acetylcholine response at human M4 receptor; P08173; CHO-K1 hM4/Gqi5, Fluo-8 calcium fluorescence, ACh EC20; 0% = ACh EC20, 100% = maximal ACh; activation, % at 3 µM; 360,000 tested, 0.4% active;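 active = activation above its plate's cutoff, the mean activation of sample wells plus 3 SD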
CHRM4 agonist: CHRM4 agonism in calcium assay; 360,000 tested, 0.14% active; CHO-K1 hM4/Gqi5, Fluo-8 calcium fluorescence; vehicle 0%, full acetylcholine response 100%; P08173; activation, % at 3 µM;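 active = activation above the run mean over all test wells plus 3 SD, cut at about 32% in these data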;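 also: peak over basal fluorescence ratio per well then scaled between controls; 0% = DMSO wells and 100% = acetylcholine at EC100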
CHRM4 antagonist: CHRM4 antagonism in calcium assay; P08173; CHO-hM4 cells, ACh EC80, Fluo-8 calcium fluorescence; inhibition, % at 3 µM; 360,000 tested, 0.73% active; AID 624125;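 active = inhibition above its plate's cutoff, the mean inhibition of sample wells plus 3 SD, cut at about 27% in these data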;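 also: 0% = acetylcholine EC80 with DMSO and 100% = DMSO without agonist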
M5 antag: blocks acetylcholine activation of human M5 receptor; P08912; CHO-hM5 cells, Fluo-8 calcium fluorescence, ACh EC80; inhibition, % at 3 µM; 360,000 tested, 0.59% active;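 active = inhibition above a per-plate cutoff, the mean of that plate's test compounds plus 3 SD, cut at about 27% in these data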;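 also: 0% = acetylcholine EC80 with DMSO and 100% = DMSO without agonist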
Numbers without * were called inactive. Sampled rows, rich in hits. Any-hit rate of the full collection: about 1.8%.

SMILES | CHRM5 agonist | CHRM5 PAM | M4 PAM | CHRM4 agonist | CHRM4 antagonist | M5 antag
CCN(CC)CCOC(=O)C(c1ccccc1)c1ccccc1 | -1 | -18 | -17 | 2 | 54* | 98*
O=C1CCCN1CCCNCC(O)c1ccccc1 (stereo unspecified) | -2 | 2 | 5 | 1 | -6 | 12
COc1ccc(NCc2nnc(SCC(=O)c3ccc(OC)cc3)n2C)cc1 | -2 | 36* | 1 | 4 | -14 | 33*
CC1(C)CC(=O)C(N=Nc2cccc(S(=O)(=O)N3CCOCC3)c2)=C(O)C1 | -18 | -2 | 25* | 3 | -8 | 1
CCSc1ccc(/C(N)=N/OC(=O)c2cccs2)cn1 | -2 | 0 | 1 | 1 | 2 | 1
COc1ccc2c(/C=N/NS(=O)(=O)c3ccc(C)cc3)c[nH]c2c1 | 1 | 7 | 2 | 1 | 5 | -8
COc1cccc(/C=C2\CCC(C3CCCC3)C2=O)c1 (stereo unspecified) | -1 | 4 | -1 | 1 | -2 | -6
CCOC(=O)N1CCN(C(=O)c2ccc3c(=O)n(CCC4=CCCCC4)c(=O)[nH]c3c2)CC1 | -4 | -8 | -24 | 2 | 39* | 6
Cc1sc2ncnc(N3CCC(C(=O)Nc4ccc(Cl)c(Cl)c4)CC3)c2c1C | -1 | -5 | 23* | 3 | 0 | 19
CCN1CCN(CCC(=O)Nc2ccc(Br)c(C)c2)CC1 | -6 | 20* | 0 | 5 | -19 | -13
Cc1ccc(O)c(NC(=S)NC(=O)Cc2ccc(Cl)cc2)c1 | 61* | -31 | -18 | 140* | 100* | 81*
O=C(Nc1cccnc1)c1cc(Br)c(Br)s1 | 26* | -14 | 6 | 26 | -28 | 4
COc1ccc(CCN2C(=O)CSC2=Nc2ccc(C(C)C)cc2)cc1OC | -6 | -34 | -12 | 11 | 37* | 35*
COc1ccc(N(CC(=O)NCc2ccc(F)cc2)S(=O)(=O)c2c(C)n[nH]c2C)cc1 | -2 | 3 | -2 | 3 | 2 | 6
Cc1ccc(S(=O)(=O)CCc2nc3ccccc3[nH]2)cc1 | 0 | -1 | -6 | 2 | 1 | 10
NS(=O)(=O)c1ccc(NC(=S)NCCc2ccccc2)cc1 | -1 | -6 | -2 | 1 | 0 | 9
COc1ccc(NC(=O)COc2ccccc2)cc1Cl | -9 | -8 | -4 | 1 | 3 | 15
Clc1cccc(Cl)c1/C=N/Nc1c(Cl)cncc1Cl | 5 | 28* | -1 | 0 | 4 | -15
Cc1cc(Cn2nnc(-c3ccc(Br)cc3)n2)cc(C)c1O | -12 | -45 | -1 | 2 | -15 | 15
COc1ccc(CCNS(=O)(=O)c2ccc(-c3ccc(=O)[nH]n3)o2)cc1OC | -6 | -4 | 1 | 0 | 4 | 14
Cc1ccc(F)cc1CNC(=O)c1cc(COc2ccc3ncccc3c2)on1 | 6 | -16 | -19 | 25 | 43* | 56*
COc1ccc(C2C(C(=O)Nc3cc(OC)c(OC)c(OC)c3)c3ccccc3C(=O)N2C)cc1OC (stereo unspecified) | 2 | 2 | 5 | 1 | -4 | 9
Cc1cccc(CCNC(=O)C2CC(O)CN2C(=O)Nc2ccccc2)c1 (stereo unspecified) | -1 | 3 | 10 | 0 | -12 | 4
COc1ccc(-n2c(C)cc(/C=C3\SC(=S)N(Cc4ccco4)C3=O)c2C)cc1 | 8 | 0 | 1 | 2 | 7 | 8
Cc1ccsc1C(=O)N1CCN(S(=O)(=O)c2cccs2)CC1 | -5 | 0 | 0 | 2 | -4 | 6
SMILES | CHRM5 agonist | CHRM5 PAM | M4 PAM | CHRM4 agonist | CHRM4 antagonist | M5 antag
O=C(O)CC1(O)C(=O)N(Cc2ccccc2)c2ccccc21 (stereo unspecified) | 1 | 1 | -3 | 0 | 3 | 0
COc1cccc(NC(=O)CN(C)C(=O)Cn2cnc3ccccc3c2=O)c1 | -8 | -33 | 11 | 1 | -10 | 100*
CCc1ccc(-c2cc3c(=O)n(CC(=O)NCCCN4CCC(Cc5ccccc5)CC4)nc(C)n3n2)cc1 | -8 | -8 | -10 | 7 | 40* | 11
Cc1nc2nc(-c3ccccc3)cn2nc1C | 2 | 0 | 18* | 1 | -17 | -9
CN1CCN(C(CNS(=O)(=O)c2ccc(Br)cc2)c2ccc3c(c2)OCO3)CC1 (stereo unspecified) | -10 | -34 | 0 | 6 | -5 | 27*
O=C(CSc1nc(=O)[nH]c2c1CCCC2)Nc1ccc(F)cc1F | 3 | 1 | 22* | 1 | -17 | -8
CC1(C)CCN2CCC(C)(C)c3c(O)ccc1c32 | 95* | -16 | -13 | 30 | 26 | 41*
Cc1ccc(Nc2nnc(SC(C)C(=O)Nc3c(C)n(C)n(-c4ccccc4)c3=O)s2)cc1 (stereo unspecified) | -3 | -3 | 2 | -1 | -11 | -6
CCNC(=O)C1(C)CCN(C(=O)c2ccc(C)c(F)c2)C1 (stereo unspecified) | 1 | -3 | 6 | 1 | 3 | 10
Cc1nn(-c2ccccc2)c(Cl)c1C(=O)OCC(=O)NCCc1ccc(S(N)(=O)=O)cc1 | -4 | 4 | 10 | 1 | 3 | 13
CC(C)N(CC#CC(O)(c1ccccc1)c1ccccc1)C(C)C | -21 | -32 | -59 | 1 | 98* | 96*
Cc1cc2[nH]c(=O)c(=O)[nH]c2cc1S(=O)(=O)Nc1cccc(Cl)c1 | -4 | 1 | -7 | 0 | 1 | 6
O=C(Nc1ccc2c(c1)OCCO2)C(c1ccnc2ccccc12)N1CCN(c2ccc(F)cc2)CC1 (stereo unspecified) | 21 | 19* | -2 | 2 | -2 | -4
COc1ccc(CC(=O)NC(C)c2nnc(SCCC(=O)Nc3ccccc3)n2C)cc1 (stereo unspecified) | 4 | 18* | 12 | 1 | 11 | -10
O=C(Nc1cccc(NC(=O)c2ccc(-c3cccc(Br)c3)o2)c1)c1ccco1 | 2 | -10 | -16 | 12 | 33* | 19
O=C1/C(=C/c2ccc(F)c(F)c2)CSc2sccc21 | -7 | 0 | 37* | -1 | -4 | -5
Cc1cc(C)c(CN2CCN(C(=O)Cn3ccc(N)nc3=O)CC2)c(C)c1 | -6 | -2 | 13 | 1 | -9 | 6
O=C(Nc1ccc2c(c1)OCO2)Nc1ccc(Br)cn1 | 1 | -3 | 41* | 6 | 4 | 9
S=C(NCc1ccc(Cl)cc1)Nc1ccc(Cl)cc1Cl | 0 | -17 | -11 | 9 | 9 | 15
CCN(CC)CCNC(=O)c1ccc(NC(=O)c2ccccc2-c2ccc(C(F)(F)F)cc2)cc1 | -7 | -18 | -17 | 3 | 71* | 81*
Cc1nccn1-c1c2c(c(C#N)c3nc4ccccc4n13)CCCC2 | -1 | 4 | 6 | 1 | -4 | 4
